Measured values as given in ChEMBL document CHEMBL1154887, “Pycnanthulignenes A-D, antimicrobial cyclolignene derivatives from the roots of Pycnanthus angolensis” (2010).
In brackets after ≈: the same amount, converted by molar mass.

How the values were obtained:
Staphylococcus aureus [1] = test: Antibacterial activity against methicillin-resistant Staphylococcus aureus LMP 805 after 30 mins by microbroth dilution method; assay type: functional
Method in brief: (§1)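 Microbroth dilution MIC, done in three independent repeats. After incubation, 0.2 mg/mL p-iodonitrotetrazolium chloride was added and plates were held at 37 °C for 30 min. Viable cells reduce the yellow dye to pink.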

Escherichia coli [2] = test: Antibacterial activity against beta lactamase positive Escherichia coli LMP 701 after 30 mins by microbroth dilution method; assay type: functional
Method in brief: (§2)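 Microbroth dilution, run three times. After incubation, 0.2 mg/mL p-iodonitrotetrazolium chloride was added and plates were held 30 min at 37 °C. Viable cells reduce the yellow dye to pink. MIC is the lowest concentration that prevented the colour change and gave complete growth inhibition.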

Shigella dysenteriae [3] = test: Antibacterial activity against beta lactamase positive Shigella dysenteriae LMP 606 after 30 mins by microbroth dilution method; assay type: functional; method in brief: as §1
Klebsiella pneumoniae [4] = test: Antibacterial activity against beta ampicillin resistant Klebsiella pneumoniae LMP 803 after 30 mins by microbroth dilution method; assay type: functional; method in brief: as §1
Pseudomonas aeruginosa [5] = test: Antibacterial activity against beta carbenicillin resistant Pseudomonas aeruginosa LMP 804 after 30 mins by microbroth dilution method; assay type: functional; method in brief: as §1
Salmonella enterica [6] = test: Antibacterial activity against chloramphenicol-resistant Salmonella typhi LMP 706 after 30 mins by microbroth dilution method; assay type: functional, Salmonella enterica subsp. enterica serovar Typhi; method in brief: as §1
Citrobacter freundii [7] = test: Antibacterial activity against chloramphenicol-resistant Citrobacter freundii LMP 802 after 30 mins by microbroth dilution method; assay type: functional; method in brief: as §1
Candida albicans [8] = test: Antifungal activity against Candida albicans LMP 709U […] by microbroth dilution method; assay type: functional; method in brief: as §2
Microsporum audouinii [9] = test: Antifungal activity against Microsporum audouinii LMP 725D after 30 mins by microbroth dilution method; assay type: functional; method in brief: as §2
Staphylococcus aureus [10] = test: Antibacterial activity against methicillin-resistant Staphylococcus aureus LMP 805 after 24 hrs by microbroth dilution method; assay type: functional
Method in brief: (§3)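 For MMC, wells with no colour change after the INT step of the microbroth dilution assay were subcultured onto MHA agar and incubated at 37 °C for 24 h. MMC is the lowest concentration giving no growth after subculture. The assay was repeated three times.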

Escherichia coli [11] = test: Antibacterial activity against beta lactamase positive Escherichia coli LMP 701 after 24 hrs by microbroth dilution method; assay type: functional
Method in brief: (§4)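 Minimal microbicidal concentration taken after the microbroth dilution MIC assay. MMC is the lowest concentration giving no growth after subculture.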

Shigella dysenteriae [12] = test: Antibacterial activity against beta lactamase positive Shigella dysenteriae LMP 606 after 24 hrs by microbroth dilution method; assay type: functional; method in brief: as §3
Klebsiella pneumoniae [13] = test: Antibacterial activity against beta ampicillin resistant Klebsiella pneumoniae LMP 803 after 24 hrs by microbroth dilution method; assay type: functional; method in brief: as §3
Pseudomonas aeruginosa [14] = test: Antibacterial activity against beta carbenicillin resistant Pseudomonas aeruginosa LMP 804 after 24 hrs by microbroth dilution method; assay type: functional; method in brief: as §3
Candida albicans [15] = test: Antifungal activity against Candida albicans LMP 709U after 24 hrs by microbroth dilution method; assay type: functional; method in brief: as §4
Microsporum audouinii [16] = test: Antifungal activity against Microsporum audouinii LMP 725D after 24 hrs by microbroth dilution method; assay type: functional; method in brief: as §4
Salmonella enterica [17] = test: Antibacterial activity against chloramphenicol-resistant Salmonella typhi LMP 706 after 24 hrs by microbroth dilution method; assay type: functional, Salmonella enterica subsp. enterica serovar Typhi; method in brief: as §3
Citrobacter freundii [18] = test: Antibacterial activity against chloramphenicol-resistant Citrobacter freundii LMP 802 after 24 hrs by microbroth dilution method; assay type: functional; method in brief: as §3
[19] = Salmonella enterica subsp. enterica serovar Typhi

Compound	MIC (Staphylococcus aureus [1]; LMP 805, 0.5 h) [µg/mL]	MIC (Escherichia coli [2]; LMP 701, 0.5 h) [µg/mL]	MIC (Shigella dysenteriae [3]; LMP 606, 0.5 h) [µg/mL]	MIC (Klebsiella pneumoniae [4]; LMP 803, 0.5 h) [µg/mL]	MIC (Pseudomonas aeruginosa [5]; LMP 804, 0.5 h) [µg/mL]	MIC (Salmonella enterica [6]; LMP 706, 0.5 h) [µg/mL]	MIC (Citrobacter freundii [7]; LMP 802, 0.5 h) [µg/mL]	MIC (Candida albicans [8]) [µg/mL]	MIC (Microsporum audouinii [9]; 0.5 h) [µg/mL]	MMC (Staphylococcus aureus [10]) [µg/mL]	MMC (Escherichia coli [11]) [µg/mL]	MMC (Shigella dysenteriae [12]) [µg/mL]	MMC (Klebsiella pneumoniae [13]) [µg/mL]	MMC (Pseudomonas aeruginosa [14]) [µg/mL]	MMC (Candida albicans [15]) [µg/mL]	MMC (Microsporum audouinii [16]) [µg/mL]	MMC (Citrobacter freundii [18]) [µg/mL]	further results
COc1cc2c(cc1OC)[C@H](c1ccc(O)cc1)[C@@H](C)C(C)=C2 [PYCNANTHULIGNENE A]	9.76 (≈ 31.4 µM)	19.5 (≈ 62.8 µM)	39.1 (≈ 126 µM)	78.1 (≈ 252 µM)	78.1 (≈ 252 µM)	19.5 (≈ 62.9 µM)	39.1 (≈ 126 µM)	19.5 (≈ 62.9 µM)	39.1 (≈ 126 µM)	19.53	39.1	78.1	>78.12	>78.12	39.06	78.12		
COc1ccc(-c2c(C)c(C)cc3cc4c(cc23)OCO4)cc1 [PYCNANTHULIGNENE C]	19.5 (≈ 63.7 µM)	19.5 (≈ 63.7 µM)	39.1 (≈ 128 µM)	78.1 (≈ 255 µM)	> 78.1	39.1 (≈ 127 µM)	39.1 (≈ 127 µM)	19.5 (≈ 63.7 µM)	39.1 (≈ 127 µM)	39.1	78.1	>78.1	>78.1	>78.12	39.06	78.1	78.12	MMC (Salmonella enterica [17]): 78.12 µg/mL
GENTAMICIN																		MIC (Staphylococcus aureus [1]): 4.88 µg/mL; MIC (Escherichia coli [2]): 4.88 µg/mL; MIC (Shigella dysenteriae [3]): 4.88 µg/mL; MIC (Klebsiella pneumoniae [4]): 19.5 µg/mL; MIC (Pseudomonas aeruginosa [5]): > 9.76 µg/mL; MIC (Salmonella enterica [6]; [19]): 9.76 µg/mL; MIC (Citrobacter freundii [7]): 4.88 µg/mL; MIC (Microsporum audouinii [9]): 4.88 µg/mL
NYSTATIN											9.8	9.8	19.5	19.5	9.8	9.8	9.8	MMC (Salmonella enterica [17]; [19]): 19.5 µg/mL
